≈ marks a conversion by molar mass, not a printed value.
Experiments:
Pseudomonas aeruginosa [1] = test: Antibacterial activity against efflux pump deficient Pseudomonas aeruginosa PAO750 assessed as inhibition of bacterial growth measured after 16 to 20 hrs; type: functional; conditions: time 16-20 hrs
Method in brief: (§1)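 Read visually as complete growth inhibition by the unaided eye, with medium-only wells as control.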

Escherichia coli [2] = test: Antibacterial activity against Escherichia coli harboring tolC efflux defective mutant assessed as inhibition of bacterial growth measured after 16 to 20 hrs; type: functional; conditions: time 16-20 hrs
Method in brief: (§2)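 MIC read visually as the lowest concentration giving complete growth inhibition to the unaided eye, with medium-only wells as the control.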

Klebsiella pneumoniae = test: Antibacterial activity against wild type Klebsiella pneumoniae ATCC 13883 assessed as inhibition of bacterial growth measured after 16 to 20 hrs
Pseudomonas aeruginosa [3] = test: Antibacterial activity against wild type Pseudomonas aeruginosa PAO1 assessed as inhibition of bacterial growth measured after 16 to 20 hrs; type: functional; conditions: time 16-20 hrs; method in brief: as §1
HepG2 = test: Cytotoxicity against human HepG2 cells assessed as reduction in cell viability measured after 72 hrs by fluorometric assay; type: cell-based; conditions: HepG2, 72 h
Method in brief: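 HepG2 cells grown with L-glutamine 2 mM, passaged twice weekly, used up to 20 passages. Seeded at 1000 cells/well in 384-well plates, exposed 72 h. Fluorescence read-out; survival index (%) = test-well fluorescence as percent of control cultures, blanks subtracted. Assay accepted if control signal-to-noise >10, CV <30%, bortezomib positive control SI <5%.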

[4] = Inhibition of Escherichia coli LepB using dabcyl-VEVGGTATA GFSPRGLE-EDANS and dabcyl-KLTGFTVKPVQAIA GYEILE-EDANS-OH as substrates preincubated for 10 mins followed by substrate addition by FRET assay
Method in brief: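 FRET assay with recombinant E. coli LepB, final about 50 nM. Enzyme pre-incubated with inhibitor 10 min at 22 °C, then substrate added at 8 µM. Linear fluorescence increase from cleavage followed at 22 °C for 2 h. IC50 from non-linear regression of sigmoidal rate vs. inhibitor concentration curves.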

Escherichia coli [5] = test: Antibacterial activity against Escherichia coli D22 mutant assessed as inhibition of bacterial growth measured after 16 to 20 hrs; type: functional; conditions: time 16-20 hrs; method in brief: as §2
Acinetobacter baumannii = test: Antibacterial activity against Acinetobacter baumanii ATCC 19606 assessed as inhibition of bacterial growth measured after 16 to 20 hrs; type: functional; conditions: ATCC 19606 = CIP 70.34 = JCM 6841, time 16-20 hrs; method in brief: as §1
Escherichia coli [6] = test: Antibacterial activity against wild type Escherichia coli ATCC 25922 assessed as inhibition of bacterial growth measured after 16 to 20 hrs; type: functional; conditions: time 16-20 hrs; method in brief: as §1
[7] = Hemolytic activity against human RBC assessed as hemolysis measured after 45 mins; type: ADME, tissue-based, Erythrocyte; conditions: red blood cells (RBC), read-out: Activity
Method in brief: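 Human RBCs from heparinized blood, washed three times in Tyrode buffer pH 7.4. Final 100 µM compound, 1% DMSO, 50% RBC; 37 °C, 45 min, shaking 250 rpm. Cells spun off, supernatant hemoglobin read at 540 nm. Percent hemolysis relative to 2% Triton X-100 full lysis and buffer-only negative control.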

Staphylococcus aureus = test: Antibacterial activity against staphylococcus aureus ATCC 29213 assessed as inhibition of bacterial growth measured after 16 to 20 hrs; type: functional; conditions: time 16-20 hrs; method in brief: as §1

Which MIC (Pseudomonas aeruginosa [1]) does the source give for `CCCCCCc1ccc(-c2ccc([S@](=N)(=O)N3CCC[C@H]3C(=O)N[C@H](C(=O)N[C@@H](C)C(=O)NC(CC(N)=O)C(=O)N[C@@H](C)B3O[C@@H]4C[C@H]5C[C@H](C5(C)C)[C@]4(C)O3)[C@@H](C)O)cc2)cc1` (mixture of isomers) here?
The MIC was greater than 64 µg/mL.

What about the MIC (Escherichia coli [2]) of the same molecule?
The MIC was 4 µg/mL.

What about the MIC (Klebsiella pneumoniae) of the same molecule?
Its MIC is greater than 64 µg/mL.

And the MIC (Pseudomonas aeruginosa [3])?
Its MIC is greater than 64 µg/mL.

And the IC50 (HepG2)?
Its IC50 is 2.95 µM.

What about the IC50 [4] of the same molecule?
The IC50 was 1.07 µM.

What about the MIC (Escherichia coli [5]) of the same molecule?
Its MIC is 8 µg/mL.

What about the MIC (Acinetobacter baumannii) of the same molecule?
The MIC was greater than 64 µg/mL.

And the MIC (Escherichia coli [6])?
Its MIC is greater than 64 µg/mL.

And the hemolysis at 0.75 h [7]?
Its hemolysis at 0.75 h is 2.15%.

What about the MIC (Staphylococcus aureus) of the same molecule?
The MIC was 4 µg/mL.

With `CCCCCCCCCCCCS(=O)(=O)N1CCC[C@H]1C(=O)N[C@H](C(=O)N[C@@H](C)C(=O)NC(CC(N)=O)C(=O)N[C@@H](C)B1O[C@@H]2C[C@H]3C[C@H](C3(C)C)[C@]2(C)O1)[C@@H](C)O` (mixture of isomers) as the molecule, how does the MIC (Pseudomonas aeruginosa [1]) read?
Its MIC is 32 µg/mL.

What about the MIC (Escherichia coli [2]) of the same molecule?
Its MIC is 8 µg/mL.

And the MIC (Klebsiella pneumoniae)?
The MIC was greater than 64 µg/mL.

And the MIC (Pseudomonas aeruginosa [3])?
Its MIC is greater than 64 µg/mL.

What about the IC50 (HepG2) of the same molecule?
The IC50 was 1.2 µM.

What about the IC50 [4] of the same molecule?
The IC50 was 0.056 µM.

What about the MIC (Escherichia coli [5]) of the same molecule?
The MIC was 16 µg/mL.

What about the MIC (Acinetobacter baumannii) of the same molecule?
The MIC was greater than 64 µg/mL.

And the MIC (Escherichia coli [6])?
The MIC was greater than 64 µg/mL.

What about the hemolysis at 0.75 h [7] of the same molecule?
Its hemolysis at 0.75 h is 0.1%.

And the MIC (Staphylococcus aureus)?
Its MIC is less than 1 µg/mL.

Which MIC (Pseudomonas aeruginosa [1]) does the source give for `CCCCCCc1ccc(-c2ccc(S(=O)(=NCCN)N3CCC[C@H]3C(=O)N[C@H](C(=O)N[C@@H](C)C(=O)NC(CC(N)=O)C(=O)N[C@@H](C)B3O[C@@H]4C[C@H]5C[C@H](C5(C)C)[C@]4(C)O3)[C@@H](C)O)cc2)cc1` (stereo not given in full) here?
The MIC was greater than 64 µg/mL.

And the MIC (Escherichia coli [2])?
Its MIC is 16 µg/mL (≈ 16.9 µM).

And the MIC (Klebsiella pneumoniae)?
The MIC was greater than 64 µg/mL.

And the MIC (Pseudomonas aeruginosa [3])?
Its MIC is greater than 64 µg/mL.

What about the IC50 (HepG2) of the same molecule?
The IC50 was 5.2 µM.

And the IC50 [4]?
Its IC50 is 0.133 µM.

And the MIC (Escherichia coli [5])?
The MIC was 8 µg/mL (≈ 8.43 µM).

What about the MIC (Acinetobacter baumannii) of the same molecule?
Its MIC is 64 µg/mL (≈ 67.4 µM).

What about the MIC (Escherichia coli [6]) of the same molecule?
Its MIC is 64 µg/mL (≈ 67.4 µM).

And the hemolysis at 0.75 h [7]?
The hemolysis at 0.75 h was 5.32%.

And the MIC (Staphylococcus aureus)?
The MIC was less than 1 µg/mL.

For `CCCCCCc1ccc(-c2ccc(S(=O)(=O)N3CCC[C@H]3C(=O)N[C@H](C(=O)N[C@@H](C)C(=O)NC(CC(N)=O)C(=O)N[C@@H](C)B3O[C@@H]4C[C@H]5C[C@H](C5(C)C)[C@]4(C)O3)[C@@H](C)O)cc2)cc1` (mixture of isomers), which MIC (Pseudomonas aeruginosa [1]) is on record?
Its MIC is greater than 64 µg/mL.

What about the MIC (Escherichia coli [2]) of the same molecule?
The MIC was greater than 64 µg/mL.

What about the MIC (Klebsiella pneumoniae) of the same molecule?
Its MIC is greater than 64 µg/mL.

And the MIC (Pseudomonas aeruginosa [3])?
The MIC was greater than 64 µg/mL.

And the IC50 (HepG2)?
The IC50 was 0.58 µM.

What about the IC50 [4] of the same molecule?
Its IC50 is 0.071 µM.

And the MIC (Escherichia coli [5])?
Its MIC is greater than 64 µg/mL.

What about the MIC (Acinetobacter baumannii) of the same molecule?
Its MIC is greater than 64 µg/mL.

What about the MIC (Escherichia coli [6]) of the same molecule?
Its MIC is greater than 64 µg/mL.

And the hemolysis at 0.75 h [7]?
Its hemolysis at 0.75 h is 14.5%.

What about the MIC (Staphylococcus aureus) of the same molecule?
The MIC was greater than 64 µg/mL.

What does the source list for `CCCCCCc1ccc(-c2ccc([S@@](=N)(=O)N3CCC[C@H]3C(=O)N[C@H](C(=O)N[C@@H](C)C(=O)NC(CC(N)=O)C(=O)N[C@@H](C)B3O[C@@H]4C[C@H]5C[C@H](C5(C)C)[C@]4(C)O3)[C@@H](C)O)cc2)cc1` (mixture of isomers)?
MIC (Pseudomonas aeruginosa [1]): > 64 µg/mL; MIC (Escherichia coli [2]): 4 µg/mL; MIC (Klebsiella pneumoniae): > 64 µg/mL; MIC (Pseudomonas aeruginosa [3]): > 64 µg/mL; IC50 (HepG2): 2.99 µM; IC50 [4]: 1.11 µM; MIC (Escherichia coli [5]): 32 µg/mL; MIC (Acinetobacter baumannii): > 64 µg/mL; MIC (Escherichia coli [6]): > 64 µg/mL; hemolysis at 0.75 h [7]: 0.35%; MIC (Staphylococcus aureus): 4 µg/mL

— ChEMBL document CHEMBL5053496, “Antibacterial sulfonimidamide-based oligopeptides as type I signal peptidase inhibitors: Synthesis and biological evaluation” (Eur J Med Chem, 2021)
